Drawing on ChEMBL document CHEMBL1157757, “Macrocyclic hexaoxazoles: Influence of aminoalkyl substituents on RNA and DNA G-quadruplex stabilization and cytotoxicity” (Bioorg Med Chem Lett, 2010), this text covers IC50 and ΔTm for 24 compounds.

The structures appear in SMILES notation. Bounds are passed on as bounds.

The term IC50 denotes the concentration at which inhibition is half-maximal. A higher IC50 goes with weaker potency. The ΔTm is the shift of the melting midpoint relative to a reference.

Experiment [1] is described as follows: Cytotoxicity against human RPMI8402 cells after 4 days by MTT assay. It counts as functional, cell-based. As to conditions: RPMI 8402, 96 h. Put shortly:
(§1)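 Growth inhibition in RPMI 8402, KB3-1, MDR1-expressing KBV-1 and BCRP-expressing KBH5.0 cells; IC50 reported as mean of three experiments ± standard deviation.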

A short description of experiment [2]: Cytotoxicity against wild type human KB3-1 cells after 4 days by MTT assay. The conditions noted are these: KB 3-1, 96 h. Format: functional, cell-based. Put shortly: as §1
On the technique in general: Formazan colour is commonly taken as a measure of viable cells.

Experiment [3] is described as follows: Cytotoxicity against multidrug-resistant human KBV1 cells expressing MDR1 after 4 days by MTT assay. The conditions noted are these: KB-V1, 96 h. It counts as functional, cell-based. Put shortly:
as §1

Experiment [4] is described as follows: Cytotoxicity against multidrug-resistant human KBH5.0 cells expressing BCRP after 4 days by MTT assay. The conditions noted are these: KBH5.0 cell, 96 h. It counts as functional, cell-based. Put shortly: as §1
Experiment [5] has as its system Nucleic Acid. Briefly: Binding affinity to human G-quadruplex d[T2G3(T2AG3)3A] DNA assessed as change in transition temperature at 20 uM in presence of 150 mM K+ ions. It counts as nucleic-acid assay. Put shortly:
(§2)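 Quadruplex UV melting of hTel DNA or AurA RNA at 5 µM in strand, ligand 20 µM, in 10 mM potassium phosphate pH 7.5 plus 132 mM KCl (150 mM total K+); Ttran from maxima or minima of first-derivative melting profiles; ΔTtran uncertainty 0.5 °C.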

The subject of experiment [6] is Nucleic Acid. In words: Binding affinity to r[AG4CG2-CUG2UCG2AGUG2C] sequence of quadruplex RNA assessed as change in transition temperature at 20 uM in presence of 150 mM K+ ions. It counts as nucleic-acid assay. Put shortly: as §2
Experiment [7] is described as follows: Cytotoxicity against human RPMI8402 cells. It counts as functional, cell-based. The conditions noted are these: RPMI 8402. Put shortly:
as §1

As for `CC(C)[C@@H]1NC(=O)c2coc(n2)-c2coc(n2)-c2coc(n2)C/C=C/c2coc(n2)-c2coc(n2)-c2coc1n2`, the IC50 turned out to be 30 nM in experiment [1], 40 nM in experiment [2], 3500 nM in experiment [3] and 40 nM in experiment [4].
For `CC(C)[C@@H]1NC(=O)c2coc(n2)-c2coc(n2)-c2coc(n2)[C@H](CCCN)NC(=O)c2coc(n2)-c2coc(n2)-c2coc1n2`, the 50% inhibitory concentration (IC50) was 2500 nM in experiment [1], 800 nM in experiment [2], over 10000 nM in experiment [3] and 380 nM in experiment [4].
On the same counts, the results for `NCC[C@@H]1NC(=O)c2coc(n2)-c2coc(n2)-c2coc(n2)[C@H](CCN)NC(=O)c2coc(n2)-c2coc(n2)-c2coc1n2` are over 10000 nM, over 10000 nM, over 10000 nM and over 10000 nM.
`CC(C)[C@@H]1NC(=O)c2coc(n2)-c2coc(n2)-c2coc(n2)[C@H](CCCCN)NC(=O)c2coc(n2)-c2coc(n2)-c2coc1n2`: the IC50 in experiment [1] was 4800 nM; in experiment [2], 3400 nM; in experiment [3], over 10000 nM; in experiment [4] it was 3000 nM.
For `CC(C)[C@@H]1NC(=O)c2coc(n2)-c2coc(n2)-c2coc(n2)[C@H](C(C)C)NC(=O)c2coc(n2)-c2coc(n2)-c2coc1n2` [HEXAOXAZOLE DIVALINE], the IC50 in experiment [1] came to 540 nM; in experiment [2], 350 nM; in experiment [3], 7700 nM; in experiment [4] it was 450 nM; in experiment [7] it was 540 nM. Also, the results for the ΔTm in experiment [5] and in experiment [6] were 11.5 °C and 19.5 °C, respectively.
Turning to `CC(=O)NCCC[C@@H]1NC(=O)c2coc(n2)-c2coc(n2)-c2coc(n2)[C@H](C(C)C)NC(=O)c2coc(n2)-c2coc(n2)-c2coc1n2`, the IC50 in experiment [1] was 2500 nM; in experiment [2] it was 3400 nM; in experiment [3], over 10000 nM; in experiment [4], 3000 nM.
Consider `CN(C)CCCC[C@@H]1NC(=O)c2coc(n2)-c2coc(n2)-c2coc(n2)[C@H](CCCCN(C)C)NC(=O)c2coc(n2)-c2coc(n2)-c2coc1n2`, for which the IC50 was over 10000 nM in experiment [1], 4000 nM in experiment [2], over 10000 nM in experiment [3] and 3600 nM in experiment [4].
Take `CN(C)CC[C@@H]1NC(=O)c2coc(n2)-c2coc(n2)-c2coc(n2)[C@H](CCN(C)C)NC(=O)c2coc(n2)-c2coc(n2)-c2coc1n2`: the concentration for half-maximal inhibition (IC50) in experiment [1] is 4300 nM; in experiment [2], 2800 nM; in experiment [3] it was over 10000 nM; in experiment [4], 650 nM.
Consider `CC(=O)NCCCC[C@@H]1NC(=O)c2coc(n2)-c2coc(n2)-c2coc(n2)[C@H](CCCCNC(C)=O)NC(=O)c2coc(n2)-c2coc(n2)-c2coc1n2`, for which the IC50 was 3300 nM in experiment [1], 4000 nM in experiment [2], over 10000 nM in experiment [3] and 4500 nM in experiment [4].
Turning to `CC(=O)NCCC[C@@H]1NC(=O)c2coc(n2)-c2coc(n2)-c2coc(n2)[C@H](CCCNC(C)=O)NC(=O)c2coc(n2)-c2coc(n2)-c2coc1n2`, the IC50 in experiment [1], in experiment [2], in experiment [3] and in experiment [4] was over 10000 nM each time.
Take `CC(C)[C@@H]1NC(=O)c2coc(n2)-c2coc(n2)-c2coc(n2)[C@H](CCNC(=O)OC(C)(C)C)NC(=O)c2coc(n2)-c2coc(n2)-c2coc1n2`: the concentration for half-maximal inhibition (IC50) was 310 nM in experiment [1], 290 nM in experiment [2], over 10000 nM in experiment [3] and 250 nM in experiment [4].
Regarding `NCCC[C@@H]1NC(=O)c2coc(n2)-c2coc(n2)-c2coc(n2)[C@H](CCCN)NC(=O)c2coc(n2)-c2coc(n2)-c2coc1n2`, the IC50 is over 10000 nM in experiment [1], 6300 nM in experiment [2], over 10000 nM in experiment [3] and 3100 nM in experiment [4].
Regarding `CC(C)[C@@H]1NC(=O)c2coc(n2)-c2coc(n2)-c2coc(n2)[C@H](CCN)NC(=O)c2coc(n2)-c2coc(n2)-c2coc1n2`, the IC50 is 1200 nM in experiment [1], 2200 nM in experiment [2], over 10000 nM in experiment [3] and 1200 nM in experiment [4].
For `CC(=O)NCC[C@@H]1NC(=O)c2coc(n2)-c2coc(n2)-c2coc(n2)[C@H](C(C)C)NC(=O)c2coc(n2)-c2coc(n2)-c2coc1n2`, the concentration for half-maximal inhibition (IC50) in experiment [1] is 950 nM; in experiment [2], 450 nM; in experiment [3], over 10000 nM; in experiment [4] it was 900 nM.
Take `CC(C)(C)OC(=O)NCC[C@@H]1NC(=O)c2coc(n2)-c2coc(n2)-c2coc(n2)[C@H](CCNC(=O)OC(C)(C)C)NC(=O)c2coc(n2)-c2coc(n2)-c2coc1n2`: the IC50 was 350 nM in experiment [1], 250 nM in experiment [2], over 10000 nM in experiment [3] and 250 nM in experiment [4].
On to `CC(C)[C@@H]1NC(=O)c2coc(n2)-c2coc(n2)-c2coc(n2)[C@H](CCCCNC(=O)OC(C)(C)C)NC(=O)c2coc(n2)-c2coc(n2)-c2coc1n2`, for which the 50% inhibitory concentration (IC50) in experiment [1] is 350 nM; in experiment [2], 300 nM; in experiment [3], over 10000 nM; in experiment [4] it was 330 nM.
Turning to `NCCCC[C@@H]1NC(=O)c2coc(n2)-c2coc(n2)-c2coc(n2)[C@H](CCCCN)NC(=O)c2coc(n2)-c2coc(n2)-c2coc1n2`, the IC50 in experiment [2], in experiment [3] and in experiment [4] was over 10000 nM each time.
Consider `CC(C)[C@@H]1NC(=O)c2coc(n2)-c2coc(n2)-c2coc(n2)[C@H](CCCN(C)C)NC(=O)c2coc(n2)-c2coc(n2)-c2coc1n2`, for which the IC50 in experiment [1] is 230 nM; in experiment [2] it was 300 nM; in experiment [3], over 10000 nM; in experiment [4], 70 nM. Further, the thermal shift (ΔTm) in experiment [5] worked out at 24 °C.
Take `CC(C)(C)OC(=O)NCCCC[C@@H]1NC(=O)c2coc(n2)-c2coc(n2)-c2coc(n2)[C@H](CCCCNC(=O)OC(C)(C)C)NC(=O)c2coc(n2)-c2coc(n2)-c2coc1n2`: the half-maximal inhibitory concentration (IC50) was 400 nM in experiment [1], 250 nM in experiment [2], over 10000 nM in experiment [3] and 330 nM in experiment [4].
The corresponding values for `CC(=O)NCCCC[C@@H]1NC(=O)c2coc(n2)-c2coc(n2)-c2coc(n2)[C@H](C(C)C)NC(=O)c2coc(n2)-c2coc(n2)-c2coc1n2` are 750 nM, 710 nM, over 10000 nM and 1900 nM.
The corresponding values for `CC(C)(C)OC(=O)NCCC[C@@H]1NC(=O)c2coc(n2)-c2coc(n2)-c2coc(n2)[C@H](CCCNC(=O)OC(C)(C)C)NC(=O)c2coc(n2)-c2coc(n2)-c2coc1n2` are 1400 nM, 450 nM, over 10000 nM and 380 nM.
Consider `CC(C)[C@@H]1NC(=O)c2coc(n2)-c2coc(n2)-c2coc(n2)[C@H](CCCNC(=O)OC(C)(C)C)NC(=O)c2coc(n2)-c2coc(n2)-c2coc1n2`, for which the IC50 in experiment [1] was 290 nM; in experiment [2], 230 nM; in experiment [3] it was over 10000 nM; in experiment [4], 150 nM.
On the same counts, the results for `CN(C)CCC[C@@H]1NC(=O)c2coc(n2)-c2coc(n2)-c2coc(n2)[C@H](CCCN(C)C)NC(=O)c2coc(n2)-c2coc(n2)-c2coc1n2` are over 10000 nM, 4200 nM, over 10000 nM and 3000 nM.
For `CC(=O)NCC[C@@H]1NC(=O)c2coc(n2)-c2coc(n2)-c2coc(n2)[C@H](CCNC(C)=O)NC(=O)c2coc(n2)-c2coc(n2)-c2coc1n2`, the IC50 in experiment [1], in experiment [2], in experiment [3] and in experiment [4] was over 10000 nM throughout.
